Reference: ChEMBL document CHEMBL4261600 (Eur J Med Chem, 2018)

Assays:
SK-N-BE(2)-M17 = assay: Antiproliferative activity against human BE(2)-M17 cells after 72 hrs by Celltiter-Glo assay; assay type: functional; conditions: SK-N-BE(2)-M17, 72 h
Outline: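 Cells seeded at 3000/well in 96-well plates, exposed to serially diluted compound for 72 h at 37 °C, 5% CO2. Viability read by CellTiter-Glo luminescence and normalized to DMSO control. GI50 derived from curve fit, mean of three independent measurements. Culture media: DMEM/10% FBS for adherent lines; IMDM for MV4-11 and MEC-1/2; RPMI 1640 for suspension lines and CHL.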

[1] = MRT (0 to infinity) in Sprague-Dawley rat at 3 mg/kg, iv by LC-MS/MS analysis; assay type: ADME, organism-based; conditions: in vivo
[2] = tested on: Tyrosine-protein kinase ABL1 (Homo sapiens), P00519 [E255K]; assay: Binding affinity to human phosphorylated ABL1 E255K mutant (S229 to K512 residues) expressed in mammalian expression system assessed as remaining unbound target protein level at 1000 nM by Kinomescan method relative to control
Outline: (§1)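 KINOMEscan competition-binding profiling across the panel of 468 kinases and mutants, with inhibitor tested at 1 μM. Binding is expressed as percent of control, with DMSO as the reference control.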

[3] = target: RAC-gamma serine/threonine-protein kinase (Homo sapiens) (UniProt Q9Y243); assay: Binding affinity to wild-type human partial length AKT3 expressed in bacterial expression system assessed as remaining unbound target protein level at 1000 nM by Kinomescan method relative to control
Chain of RAC-gamma serine/threonine-protein kinase (Homo sapiens) (Q9Y243 whole entry): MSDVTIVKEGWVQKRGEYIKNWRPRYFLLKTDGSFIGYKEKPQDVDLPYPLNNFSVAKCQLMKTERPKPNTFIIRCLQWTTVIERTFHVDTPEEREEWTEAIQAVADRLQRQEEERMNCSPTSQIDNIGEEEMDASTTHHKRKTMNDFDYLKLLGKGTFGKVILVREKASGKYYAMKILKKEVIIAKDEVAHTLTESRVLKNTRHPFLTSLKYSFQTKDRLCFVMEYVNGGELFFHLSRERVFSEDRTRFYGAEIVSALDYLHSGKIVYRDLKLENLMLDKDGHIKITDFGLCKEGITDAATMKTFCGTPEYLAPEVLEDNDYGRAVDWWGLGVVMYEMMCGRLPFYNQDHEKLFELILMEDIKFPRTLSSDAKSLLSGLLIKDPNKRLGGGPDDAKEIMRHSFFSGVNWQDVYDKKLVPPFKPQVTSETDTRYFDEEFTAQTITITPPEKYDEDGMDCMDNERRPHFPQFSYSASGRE
Outline: (§2)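 Profiled in a KINOMEscan binding panel with the inhibitor at a single concentration of 1 μM. Binding to each kinase was read out as percent of control, relative to a DMSO control. Strong binders were defined as those with a percent control value below 1.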

[4] = target: Serine/threonine-protein kinase B-raf (Homo sapiens) (UniProt P15056); assay: Binding affinity to wild-type human partial length BRAF (S429 to E741 residues) expressed in mammalian expression system assessed as remaining unbound target protein level at 1000 nM by Kinomescan method relative to control; outline: as §2
[5] = target: Epithelial discoidin domain-containing receptor 1 (Homo sapiens) (UniProt Q08345); assay: Binding affinity to wild-type human partial length DDR1 (R565 to V876 residues) expressed in bacterial expression system assessed as remaining unbound target protein level at 1000 nM by Kinomescan method relative to control
[6] = target: Ephrin type-B receptor 1 (Homo sapiens) (UniProt P54762); assay: Binding affinity to wild-type human partial length EPHB1 (P589 to T911 residues) expressed in bacterial expression system assessed as remaining unbound target protein level at 1000 nM by Kinomescan method relative to control
[7] = target: Ephrin type-B receptor 3 (Homo sapiens) (UniProt P54753); assay: Binding affinity to wild-type human partial length EPHB3 (Q599 to T928 residues) expressed in bacterial expression system assessed as remaining unbound target protein level at 1000 nM by Kinomescan method relative to control
Chain of Ephrin type-B receptor 3 (Homo sapiens) (P54753 whole entry, the tested form may be a part): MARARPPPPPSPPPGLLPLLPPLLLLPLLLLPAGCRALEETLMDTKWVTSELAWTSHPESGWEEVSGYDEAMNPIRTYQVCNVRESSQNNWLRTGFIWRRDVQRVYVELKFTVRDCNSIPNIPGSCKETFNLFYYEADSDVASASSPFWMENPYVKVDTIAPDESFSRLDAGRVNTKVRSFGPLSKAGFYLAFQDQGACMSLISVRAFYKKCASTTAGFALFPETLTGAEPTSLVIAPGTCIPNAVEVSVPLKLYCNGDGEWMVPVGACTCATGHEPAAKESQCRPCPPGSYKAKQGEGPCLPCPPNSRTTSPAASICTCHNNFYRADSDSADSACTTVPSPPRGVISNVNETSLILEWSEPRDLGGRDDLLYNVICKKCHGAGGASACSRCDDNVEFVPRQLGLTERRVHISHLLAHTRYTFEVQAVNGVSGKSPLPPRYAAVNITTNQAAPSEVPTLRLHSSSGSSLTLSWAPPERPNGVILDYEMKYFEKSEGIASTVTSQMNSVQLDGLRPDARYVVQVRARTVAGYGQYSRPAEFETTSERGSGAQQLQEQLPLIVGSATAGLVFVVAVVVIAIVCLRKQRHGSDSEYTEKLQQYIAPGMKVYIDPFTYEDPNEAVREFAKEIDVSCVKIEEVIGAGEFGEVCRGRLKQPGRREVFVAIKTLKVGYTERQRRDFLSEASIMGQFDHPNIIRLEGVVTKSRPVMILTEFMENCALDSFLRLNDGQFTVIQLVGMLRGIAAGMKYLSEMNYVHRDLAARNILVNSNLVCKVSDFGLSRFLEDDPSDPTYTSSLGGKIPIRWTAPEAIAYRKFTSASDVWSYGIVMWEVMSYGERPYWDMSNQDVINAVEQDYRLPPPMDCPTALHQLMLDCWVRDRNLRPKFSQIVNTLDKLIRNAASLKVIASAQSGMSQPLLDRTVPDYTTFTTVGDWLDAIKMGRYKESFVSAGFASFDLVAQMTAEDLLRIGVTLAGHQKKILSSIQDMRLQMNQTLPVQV

[8] = target: Insulin receptor (Homo sapiens) (UniProt P06213); assay: Binding affinity to wild-type human partial length INSR (P997 to E1318 residues) expressed in mammalian expression system assessed as remaining unbound target protein level at 1000 nM by Kinomescan method relative to control
Outline: (§3)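 KINOMEscan binding panel of 468 kinases/mutants. Inhibitor was tested at a single concentration of 1 μM. Binding is reported as percent of control, defined relative to a DMSO control.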

[9] = target: Tyrosine-protein kinase JAK3 (Homo sapiens) (UniProt P52333); assay: Binding affinity to wild-type human partial length JAK3 JH1 catalytic domain (I781 to S1124 residues) expressed in mammalian expression system assessed as remaining unbound target protein level at 1000 nM by Kinomescan method relative to control
[10] = target: Mitogen-activated protein kinase kinase kinase kinase 4 (Homo sapiens) (UniProt O95819); assay: Binding affinity to wild-type human partial length MAP4K4 (M1 to R310 residues) expressed in bacterial expression system assessed as remaining unbound target protein level at 1000 nM by Kinomescan method relative to control; outline: as §3
Chain of Mitogen-activated protein kinase kinase kinase kinase 4 (Homo sapiens) (O95819 2-1239 limits assumed): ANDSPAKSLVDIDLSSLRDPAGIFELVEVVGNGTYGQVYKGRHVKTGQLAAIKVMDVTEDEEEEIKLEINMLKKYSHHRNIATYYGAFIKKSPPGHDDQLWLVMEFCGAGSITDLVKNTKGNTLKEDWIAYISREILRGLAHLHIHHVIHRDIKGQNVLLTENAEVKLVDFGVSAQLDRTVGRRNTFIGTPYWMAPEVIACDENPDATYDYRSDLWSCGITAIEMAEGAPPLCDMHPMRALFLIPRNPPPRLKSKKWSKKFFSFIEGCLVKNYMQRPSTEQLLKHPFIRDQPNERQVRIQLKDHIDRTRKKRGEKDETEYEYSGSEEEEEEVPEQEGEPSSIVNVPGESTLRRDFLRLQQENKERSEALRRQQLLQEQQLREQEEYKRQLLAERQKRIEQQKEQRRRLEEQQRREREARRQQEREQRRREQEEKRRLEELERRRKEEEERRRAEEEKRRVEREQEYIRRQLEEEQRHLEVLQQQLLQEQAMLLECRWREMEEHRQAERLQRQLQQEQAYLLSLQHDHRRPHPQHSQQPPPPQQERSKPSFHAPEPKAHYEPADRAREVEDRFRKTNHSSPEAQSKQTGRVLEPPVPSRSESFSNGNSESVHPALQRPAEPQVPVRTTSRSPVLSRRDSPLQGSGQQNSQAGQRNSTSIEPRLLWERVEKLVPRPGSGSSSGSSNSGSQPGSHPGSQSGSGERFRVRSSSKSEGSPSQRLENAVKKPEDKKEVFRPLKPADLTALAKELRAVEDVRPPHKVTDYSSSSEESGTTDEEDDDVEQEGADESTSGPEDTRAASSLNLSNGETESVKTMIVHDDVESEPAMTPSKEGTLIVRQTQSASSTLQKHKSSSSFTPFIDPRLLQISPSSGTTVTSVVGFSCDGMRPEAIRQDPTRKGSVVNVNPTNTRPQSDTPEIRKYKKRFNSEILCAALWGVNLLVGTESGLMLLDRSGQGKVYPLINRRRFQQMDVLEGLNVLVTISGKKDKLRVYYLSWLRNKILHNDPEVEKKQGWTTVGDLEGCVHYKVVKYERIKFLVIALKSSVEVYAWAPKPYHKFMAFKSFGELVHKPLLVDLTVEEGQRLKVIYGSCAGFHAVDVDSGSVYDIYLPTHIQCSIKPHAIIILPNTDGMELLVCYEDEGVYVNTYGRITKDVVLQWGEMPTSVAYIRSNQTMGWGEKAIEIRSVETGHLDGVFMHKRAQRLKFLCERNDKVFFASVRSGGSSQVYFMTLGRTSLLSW

[11] = target: Phosphatidylinositol 3-kinase C2 domain-containing subunit gamma (Homo sapiens) (UniProt O75747); assay: Binding affinity to wild-type human partial length PIK3C2G (M1 to I1446 residues) expressed in mammalian expression system assessed as remaining unbound target protein level at 1000 nM by Kinomescan method relative to control; outline: as §3
Chain of Phosphatidylinositol 3-kinase C2 domain-containing subunit gamma (Homo sapiens) (O75747 whole entry, the tested form may be a part, canonical isoform): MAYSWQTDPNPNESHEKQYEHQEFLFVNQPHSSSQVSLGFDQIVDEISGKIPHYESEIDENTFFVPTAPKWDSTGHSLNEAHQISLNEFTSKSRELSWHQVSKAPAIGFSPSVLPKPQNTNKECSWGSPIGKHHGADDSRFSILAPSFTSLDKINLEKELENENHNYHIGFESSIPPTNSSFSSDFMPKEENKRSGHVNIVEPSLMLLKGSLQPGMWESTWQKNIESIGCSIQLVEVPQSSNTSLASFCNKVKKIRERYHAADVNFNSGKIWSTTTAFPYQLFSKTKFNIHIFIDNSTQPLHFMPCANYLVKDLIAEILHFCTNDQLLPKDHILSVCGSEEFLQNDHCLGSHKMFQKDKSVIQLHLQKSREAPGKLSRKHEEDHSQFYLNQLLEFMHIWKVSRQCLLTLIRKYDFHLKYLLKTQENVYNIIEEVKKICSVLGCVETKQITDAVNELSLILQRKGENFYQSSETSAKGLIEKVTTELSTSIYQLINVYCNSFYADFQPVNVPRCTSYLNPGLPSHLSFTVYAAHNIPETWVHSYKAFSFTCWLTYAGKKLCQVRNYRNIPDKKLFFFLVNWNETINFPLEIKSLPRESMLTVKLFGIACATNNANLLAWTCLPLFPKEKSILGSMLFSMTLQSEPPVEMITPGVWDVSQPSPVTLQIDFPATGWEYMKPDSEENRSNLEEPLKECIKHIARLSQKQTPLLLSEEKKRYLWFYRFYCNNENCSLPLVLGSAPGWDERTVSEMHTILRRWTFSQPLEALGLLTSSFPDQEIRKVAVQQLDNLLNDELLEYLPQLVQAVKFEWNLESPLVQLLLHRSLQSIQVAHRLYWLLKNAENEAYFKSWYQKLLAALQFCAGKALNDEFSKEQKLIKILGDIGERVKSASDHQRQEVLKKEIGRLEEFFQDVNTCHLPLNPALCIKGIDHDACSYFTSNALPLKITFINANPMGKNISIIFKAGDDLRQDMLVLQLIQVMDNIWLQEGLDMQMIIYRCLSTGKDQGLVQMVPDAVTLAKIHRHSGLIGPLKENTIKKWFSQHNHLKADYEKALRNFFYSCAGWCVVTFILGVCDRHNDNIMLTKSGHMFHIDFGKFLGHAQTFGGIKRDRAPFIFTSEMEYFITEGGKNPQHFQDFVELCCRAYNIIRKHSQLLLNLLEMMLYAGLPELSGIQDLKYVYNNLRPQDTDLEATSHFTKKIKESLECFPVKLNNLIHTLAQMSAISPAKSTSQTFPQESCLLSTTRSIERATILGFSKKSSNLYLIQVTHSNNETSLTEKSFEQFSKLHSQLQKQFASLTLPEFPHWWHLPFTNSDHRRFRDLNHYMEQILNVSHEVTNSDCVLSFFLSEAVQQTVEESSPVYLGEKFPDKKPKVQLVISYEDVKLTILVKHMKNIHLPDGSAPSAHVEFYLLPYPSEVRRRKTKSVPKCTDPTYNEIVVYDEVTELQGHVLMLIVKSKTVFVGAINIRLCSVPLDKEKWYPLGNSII

[12] = tested on: Phosphatidylinositol 4,5-bisphosphate 3-kinase catalytic subunit alpha isoform (Homo sapiens), P42336 [E545K]; assay: Binding affinity to human partial length PIK3CA E545K mutant (R108 to N1068 residues) expressed in mammalian expression system assessed as remaining unbound target protein level at 1000 nM by Kinomescan method relative to control; outline: as §1
[13] = target: Phosphatidylinositol 4-phosphate 5-kinase type-1 alpha (Homo sapiens) (UniProt Q99755); assay: Binding affinity to wild-type human full length PIP5K1A (M1 to H562 residues) expressed in bacterial expression system assessed as remaining unbound target protein level at 1000 nM by Kinomescan method relative to control; outline: as §2
[14] = target: Dual serine/threonine and tyrosine protein kinase (Homo sapiens) (UniProt Q6XUX3); assay: Binding affinity to wild-type human full length RIPK5 (M1 to T929 residues) expressed in mammalian expression system assessed as remaining unbound target protein level at 1000 nM by Kinomescan method relative to control
Chain of Dual serine/threonine and tyrosine protein kinase (Homo sapiens) (Q6XUX3 whole entry, the tested form may be a part): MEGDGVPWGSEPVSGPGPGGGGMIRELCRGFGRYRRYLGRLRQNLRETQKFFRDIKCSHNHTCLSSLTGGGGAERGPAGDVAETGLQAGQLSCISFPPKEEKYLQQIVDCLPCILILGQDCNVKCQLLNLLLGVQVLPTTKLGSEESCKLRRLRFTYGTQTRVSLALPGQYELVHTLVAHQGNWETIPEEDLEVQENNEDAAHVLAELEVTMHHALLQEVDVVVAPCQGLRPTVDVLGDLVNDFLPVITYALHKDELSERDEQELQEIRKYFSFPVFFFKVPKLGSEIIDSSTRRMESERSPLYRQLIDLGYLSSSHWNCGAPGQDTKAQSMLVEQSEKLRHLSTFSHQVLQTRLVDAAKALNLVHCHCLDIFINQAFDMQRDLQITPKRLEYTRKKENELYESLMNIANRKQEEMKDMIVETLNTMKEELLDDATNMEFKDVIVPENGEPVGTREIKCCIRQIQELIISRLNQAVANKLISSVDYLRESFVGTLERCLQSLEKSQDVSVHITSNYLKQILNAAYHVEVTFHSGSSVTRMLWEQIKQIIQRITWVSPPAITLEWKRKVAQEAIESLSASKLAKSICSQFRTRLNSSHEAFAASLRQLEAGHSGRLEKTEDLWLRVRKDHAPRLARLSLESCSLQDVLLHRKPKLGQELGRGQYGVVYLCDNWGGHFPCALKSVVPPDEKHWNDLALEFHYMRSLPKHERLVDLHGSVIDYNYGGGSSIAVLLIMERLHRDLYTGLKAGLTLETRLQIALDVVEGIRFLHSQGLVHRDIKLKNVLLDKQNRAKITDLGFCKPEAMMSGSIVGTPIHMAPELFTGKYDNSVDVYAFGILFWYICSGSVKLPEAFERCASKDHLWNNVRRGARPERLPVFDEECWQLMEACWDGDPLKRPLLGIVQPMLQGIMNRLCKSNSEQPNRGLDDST
Outline: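 KINOMEscan competition binding profile across a panel of 468 kinases and mutants, with the inhibitor tested at a single concentration of 1 μM. Binding is reported as percent of control, meaning signal relative to a DMSO control.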

[15] = target: Ribosomal protein S6 kinase alpha-4 (Homo sapiens) (UniProt O75676); assay: Binding affinity to wild-type human partial length N-terminal RPS6KA4 kinase domain 1 expressed in bacterial expression system assessed as remaining unbound target protein level at 1000 nM by Kinomescan method relative to control
[16] = target: Ribosomal protein S6 kinase alpha-5 (Homo sapiens) (UniProt O75582); assay: Binding affinity to wild-type human partial length N-terminal RPS6KA5 kinase domain 1 expressed in bacterial expression system assessed as remaining unbound target protein level at 1000 nM by Kinomescan method relative to control
[17] = target: Serine/threonine-protein kinase Sgk1 (Homo sapiens) (UniProt O00141); assay: Binding affinity to wild-type human partial length SGK (I60 to L431 residues) expressed in mammalian expression system assessed as remaining unbound target protein level at 1000 nM by Kinomescan method relative to control
[18] = target: BDNF/NT-3 growth factors receptor (Homo sapiens) (UniProt Q16620); assay: Binding affinity to wild-type human partial length TRKB (Q547 to G838 residues) expressed in mammalian expression system assessed as remaining unbound target protein level at 1000 nM by Kinomescan method relative to control
[19] = Antiproliferative activity against Chinese hamster CHL cells after 72 hrs by Celltiter-Glo assay; conditions: Cricetulus griseus
[20] = tested on: Mitogen-activated protein kinase kinase kinase 12 (DLK); assay: Binding affinity to wild-type human full length DLK (M1 to P859 residues) expressed in mammalian expression system assessed as remaining unbound target protein level at 1000 nM by Kinomescan method relative to control

## COCCN[C@H]1CC[C@H](Nc2cc(-c3csc(NCC4(C#N)CCOCC4)n3)c(Cl)cn2)CC1
SK-N-BE(2)-M17
  GI50: 0.034 µM
[1]
  MRT inf: 6.33 h
[2]
  Activity: 72%
[3]
  Activity: 100%
[4]
  Activity: 97%
[5]
  Activity: 89%
[6]
  Activity: 88%
[7]
  Activity: 100%
[8]
  Activity: 94%
[9]
  Activity: 92%
[10]
  Activity: 91%
[11]
  Activity: 80%
[12]
  Activity: 100%
[13]
  Activity: 100%
[14]
  Activity: 95%
[15]
  Activity: 92%
[16]
  Activity: 100%
[17]
  Activity: 70%
[18]
  Activity: 79%
[19]
  GI50: 1.2 µM
[20]
  Activity: 100%
